# PKD1 inh – blocks activity of human protein kinase D1. Q15139. PKD1 kinase fluorescence polarization assay. inhibition, % (no concentration beside the values). 200,000 compounds, 0.056% hits. AID 797
# L major viab – reduces viability of Leishmania major promastigotes | resazurin fluorescence viability | inhibition, % at 10 µM | 200,000 compounds, 9% hits;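 also: promastigotes grown with compound for 44 hours at 28 °C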
# ABCG2 inh – inhibitors of human ABCG2 transporter, ABCB1 counter-screen. IgMXP3 cells, JC-1 efflux, flow cytometry. inhibition, % at 6.6 µM. 190,000 compounds, 0.1% hits. Q9UNQ0;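 active = inhibition above 80%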;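 also: 0% = DMSO and 100% = nicardipine control wells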
#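 Read-out basis: Efflux inhibition in percent versus controls | Test system: ABCG2 IgMXP3 and barcoded ABCB1 CCRF-Adr cell mix | Quantity: 3 million cells/mL in well | Schedule: 10 min at 25 °C | Control set: Nicardipine as high control, DMSO as low control | Reagent: JC-1 as fluorescent efflux pump substrate | Signal: Flow cytometry of retained JC-1 fluorescence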
# Avidin fluor – compound fluoresces at 488/530 nm on avidin beads | compound fluorescence 488/530 nm, flow cytometry; hits give high values | fluorescence (KMESF) at 10 µM | 220,000 compounds, 0.38% hits; in the data active = fluorescence above about 47
# ABCB1 inh – blocks JC-1 efflux by human ABCB1 transporter. P08183. CCRF-Adr cells, flow cytometry. inhibition, % at 6.6 µM. 190,000 compounds, 0.067% hits. AID 1326; in the data active = inhibition above about 40%;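 also: 0% = vehicle and 100% = reference inhibitor; higher value means more JC-1 retained so stronger ABCB1 efflux block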
# GSH bead fluor – GSH bead compound fluorescence profile; GSH beads flow cytometry, compound fluorescence 488/530 nm; hits give high values; fluorescence (KMESF) at 10 µM; 190,000 compounds, 0.25% hits; in the data active = fluorescence above about 89;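 also: glutathione beads carrying GST-tagged Bcl family fusion proteins plus one bare bead set; values are compound well signal with DMSO vehicle wells as background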
# * hit, by the source's call; . = no result shown. The full list was thinned out, with hits kept by preference. Rule as the data show it, unless noted: active = inhibition above about 50%; inactive = the rest.
SMILES,PKD1 inh,L major viab,ABCG2 inh,Avidin fluor,ABCB1 inh,GSH bead fluor
Cc1ccc(C)c(NS(=O)(=O)c2cc(C(=O)NCCSC3CCCCC3)ccc2C)c1,-1.8,97.0*,21.1,14,2.2,33
COC(=O)c1c(NC(=O)CC2SC(N)=NC2=O)sc(C)c1C (configuration not stated),6.1,2.4,1.0,5,0.0,20
Cc1ccc(-c2nc(NCc3ccco3)c3ccccc3n2)cc1,-10.8,100.0*,3.0,9,-0.6,6
Cc1coc2c1C(=O)C(=O)c1c-2ccc2c1CCCC2(C)C,10.3,98.2*,4.2,7,-0.3,19
CCCCC(=O)Nc1cccc(NC(=O)c2cccnc2Cl)c1,.,.,.,8,.,.
COc1ccc(OC)c(C(=O)CSc2nnc(Cc3cccs3)n2CCc2ccccc2)c1,-3.3,96.9*,3.9,37,1.1,12
COc1ccc(OCCNS(=O)(=O)c2ccc3oc4ccccc4c3c2)cc1,2.1,-3.5,1.9,10,0.5,10
COc1ccc(C(=O)Nc2ccc(S(=O)(=O)Nc3onc(C)c3C)cc2)c(OC)c1,0.6,-1.4,-1.8,13,-0.3,14
CC1Cc2ccccc2N1C(=O)CSc1nnnn1Cc1ccccc1 (configuration not stated),10.5,-4.0,8.6,21,0.4,47
Cc1ccc(C(=O)NCC(=O)OCC(=O)NC2CCS(=O)(=O)C2)cc1C (configuration not stated),2.4,51.7*,3.6,13,0.4,11
Cc1ccc(C(=O)N2CCN(S(C)(=O)=O)C2)cc1,5.9,-1.9,-2.3,26,0.4,33
CCCn1c(=O)[nH]c(=O)c2c(C(=O)OCC)cc(-c3cccs3)nc21,-4.0,6.3,33.9,9,4.3,15
Cc1ccc(C(=O)N2N=C(CC(C)C)CC2(O)C(F)(F)F)o1 (configuration not stated),0.0,2.4,-1.0,8,-0.3,14
N#CCc1cc2ccc3cccc4ccc(c1)c2c34,.,.,.,8,.,.
Cc1ccc(NC(=S)N2CCC(N(C)CC3CCCO3)CC2)cc1C (configuration not stated),5.3,86.5*,1.5,8,0.3,9
NC(=O)N/N=C/c1c(Sc2nnnn2-c2ccccc2)nc2ccccn2c1=O,.,.,.,7,.,.
COc1cc(-c2nnc(SCc3c(F)cccc3Cl)o2)cc(OC)c1OC,-2.2,81.7*,6.1,13,1.1,13
CN=c1scc(-c2ccc([N+](=O)[O-])cc2)n1/N=C/c1ccco1,5.0,-5.2,5.3,20,0.7,7
Cc1cc(C)c2c(-n3cccc3)c(C(=O)NNS(=O)(=O)c3ccc(Cl)cc3)sc2n1,-0.7,-3.6,4.2,19,1.2,31
CCOC(=O)N1CCC(NC(=O)c2cc3cc4cc(OC)ccc4nc3o2)CC1,-1.9,32.0,2.5,9,1.0,13
COc1ccc(C(=O)NCC(=O)OCC(=O)NC2CCCC2)cc1,-0.9,-2.2,1.0,10,0.3,13
c1ccc(Nc2nc(-c3cccnc3)cs2)nc1,16.7,3.5,7.3,8,0.7,15
O=C(NC1CCCCC1)C(c1ccncc1)N(Cc1ccccc1)C(=O)c1ccc(-c2ccccc2)[nH]1 (configuration not stated),-14.0,98.8*,1.8,10,0.4,10
O=C(NCC(=O)N1CC(O)CC1C(=O)N1CC(O)CC1C(=O)OCc1ccccc1)OCc1ccccc1 (configuration not stated),-2.0,-5.0,-2.6,20,-0.4,12
CC(C)(C)NC(=O)c1cccc(NC(=O)c2ccco2)c1,3.1,33.1,15.6,4,1.6,99*
SMILES,PKD1 inh,L major viab,ABCG2 inh,Avidin fluor,ABCB1 inh,GSH bead fluor
Cc1ccc2nc(SCc3nc4c(cnn4-c4ccccc4)c(=O)[nH]3)[nH]c2c1,10.5,10.2,1.7,26,1.0,11
CC1CCC/C(=N/Nc2nc3ccccc3s2)C1 (configuration not stated),8.9,51.6*,7.9,16,0.8,12
COc1cc(CN2C(=S)NC(C)(C)CC2(C)O)cc(OC)c1 (configuration not stated),-15.2,49.4,15.1,14,1.0,4
O=C1CSC(c2ccccn2)N1c1ccc(Cl)c(Cl)c1 (configuration not stated),-6.9,-1.4,0.2,2,0.1,14
COc1ccc(NC(=S)N2CCC(N(C)CC3CCCO3)CC2)cc1Cl (configuration not stated),-12.1,95.3*,-3.4,13,-0.5,21
CN(c1ccccc1)S(=O)(=O)c1ccc(NC(=S)Nc2ccccc2)cc1,-3.9,92.7*,-2.7,10,-0.6,13
CC(=O)c1ccc(-n2nncc2C)cc1,-13.3,-4.1,1.7,7,0.8,17
Cc1cc(NC(=O)CCC(=O)N(c2ccc(F)cc2)C(C(=O)NC2CCCC2)c2ccc(C)o2)no1 (configuration not stated),-4.0,6.1,1.9,13,0.2,26
Cc1cccc(Cn2ncc(Cl)c(Cl)c2=O)c1,-2.5,62.1*,2.4,26,0.4,15
COCCN(C(=S)Nc1ccc(C)cc1)C(C)c1cccnc1 (configuration not stated),3.7,80.5*,1.2,.,-0.3,18
COc1cc(-c2nnc(SCc3ccccc3Cl)o2)cc(OC)c1OC,-2.0,1.2,10.1,16,1.7,28
Cc1ccccc1NC(=O)Cc1nc(CSc2nnc(-c3ccc4c(c3)OCO4)o2)cs1,-1.2,86.2*,33.9,12,1.2,27
Fc1ccccc1Cc1noc(CN2CCN(C/C=C/c3ccccc3)CC2)n1,-0.5,84.7*,-0.1,6,0.9,18
COc1cc(S(=O)(=O)Nc2cccc(C(=O)O)c2)c(OC)cc1Cl,-3.5,-8.7,0.4,16,0.3,12
Cc1ccccc1OCCNc1cc(N2CC(C)NC(C)C2)ccc1[N+](=O)[O-] (configuration not stated),-5.6,100.5*,13.7,11,7.5,19
CC1(C)C(=O)OC(c2ccccc2)C2(CCCC2)C1=O (configuration not stated),-2.5,0.4,0.5,8,0.2,4
COC(=O)c1ccc(CSc2nc3ccccc3c(=O)n2-c2ccc(OC)c(OC)c2)o1,-0.9,97.3*,2.2,8,1.1,47
Cc1c([N+](=O)[O-])cc(C(=O)Nc2ccc(Cc3ccncc3)cc2)cc1[N+](=O)[O-],-9.0,98.5*,10.6,13,1.4,4
O=C(N/N=C/c1ccc([N+](=O)[O-])s1)c1ccccc1Br,-0.3,100.5*,9.6,12,0.6,11
Cc1ccc(S(=O)(=O)N2CCN(C(=O)CCC(=O)NCc3ccc(F)cc3)CC2)cc1,0.4,9.9,2.9,11,0.5,7
O=C(CN1CCC(NC(=O)c2ccccc2F)CC1)Nc1ccc2c(c1)OCCO2,-4.1,-3.5,1.9,12,0.1,14
CC(C)(C)n1nnnc1C(c1cccs1)N(Cc1cccnc1)Cc1ccco1 (configuration not stated),4.2,79.1*,2.4,6,2.4,37
